Test results reported in ChEMBL document CHEMBL1157912, “Impact of nature and length of linker incorporated in agonists on toll-like receptor 9-mediated immune responses” (J Med Chem, 2010).
Calls of active or inactive are those of the source. The rule behind the calls is not given here.

Assays:
[1] = target: T1, Toll-like receptor 9 (Mus musculus) (UniProt Q9EQU3); assay: Induction of TLR9-mediated IL12 production in C57BL/6 mouse spleen cells after 24 hrs by ELISA; format: cell-based
T1 sequence (whole entry): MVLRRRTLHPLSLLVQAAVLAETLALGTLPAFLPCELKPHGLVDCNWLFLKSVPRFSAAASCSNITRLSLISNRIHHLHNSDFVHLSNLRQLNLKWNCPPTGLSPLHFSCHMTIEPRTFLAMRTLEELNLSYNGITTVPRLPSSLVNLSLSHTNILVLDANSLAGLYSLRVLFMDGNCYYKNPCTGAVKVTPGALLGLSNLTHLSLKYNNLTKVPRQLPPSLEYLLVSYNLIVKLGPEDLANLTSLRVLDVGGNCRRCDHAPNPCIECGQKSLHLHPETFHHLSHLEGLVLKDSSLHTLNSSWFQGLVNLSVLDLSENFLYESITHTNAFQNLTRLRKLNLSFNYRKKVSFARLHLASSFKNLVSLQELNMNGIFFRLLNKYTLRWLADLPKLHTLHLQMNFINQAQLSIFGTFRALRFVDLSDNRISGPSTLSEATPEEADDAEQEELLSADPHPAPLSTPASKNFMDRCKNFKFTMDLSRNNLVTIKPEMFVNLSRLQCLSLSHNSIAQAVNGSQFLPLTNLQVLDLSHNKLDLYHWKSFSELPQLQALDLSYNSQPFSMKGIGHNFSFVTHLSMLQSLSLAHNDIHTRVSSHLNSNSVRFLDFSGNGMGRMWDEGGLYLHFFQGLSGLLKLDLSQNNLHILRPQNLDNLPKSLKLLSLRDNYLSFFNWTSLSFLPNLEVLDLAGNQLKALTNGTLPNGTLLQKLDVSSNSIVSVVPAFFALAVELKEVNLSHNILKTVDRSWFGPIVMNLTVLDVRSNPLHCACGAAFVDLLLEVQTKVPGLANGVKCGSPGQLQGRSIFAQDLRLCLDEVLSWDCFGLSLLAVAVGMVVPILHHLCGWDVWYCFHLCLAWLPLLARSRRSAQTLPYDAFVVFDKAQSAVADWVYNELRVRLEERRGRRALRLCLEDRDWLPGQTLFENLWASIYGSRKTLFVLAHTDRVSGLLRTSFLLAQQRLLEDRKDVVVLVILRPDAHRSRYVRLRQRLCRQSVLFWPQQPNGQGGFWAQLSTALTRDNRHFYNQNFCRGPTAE
Procedure, shortened: (§1)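 C57BL/6 mouse spleen cells were cultured with agonists at 0.1, 0.3, 1, 3 and 10 μg/mL for 24 h. Secreted IL-12 and IL-6 in the supernatants were measured by ELISA. Values are averages of triplicate wells from one representative of at least two independent experiments.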

[2] = target: T1, Toll-like receptor 9 (Mus musculus); assay: Induction of TLR9-mediated IL6 production in C57BL/6 mouse spleen cells after 24 hrs by ELISA; format: cell-based; procedure, shortened: as §1
[3] = target: T2, Toll-like receptor 9 (Homo sapiens) (UniProt Q9NR96); assay: Induction of TLR9-mediated immune stimulation in human PBMC assessed as IL1Ralpha production at 2 ug/ml after 24 hrs by luminex multiplex assay (RVb = 0.12 +/- 0.03 ng/ml)
T2 sequence (whole entry): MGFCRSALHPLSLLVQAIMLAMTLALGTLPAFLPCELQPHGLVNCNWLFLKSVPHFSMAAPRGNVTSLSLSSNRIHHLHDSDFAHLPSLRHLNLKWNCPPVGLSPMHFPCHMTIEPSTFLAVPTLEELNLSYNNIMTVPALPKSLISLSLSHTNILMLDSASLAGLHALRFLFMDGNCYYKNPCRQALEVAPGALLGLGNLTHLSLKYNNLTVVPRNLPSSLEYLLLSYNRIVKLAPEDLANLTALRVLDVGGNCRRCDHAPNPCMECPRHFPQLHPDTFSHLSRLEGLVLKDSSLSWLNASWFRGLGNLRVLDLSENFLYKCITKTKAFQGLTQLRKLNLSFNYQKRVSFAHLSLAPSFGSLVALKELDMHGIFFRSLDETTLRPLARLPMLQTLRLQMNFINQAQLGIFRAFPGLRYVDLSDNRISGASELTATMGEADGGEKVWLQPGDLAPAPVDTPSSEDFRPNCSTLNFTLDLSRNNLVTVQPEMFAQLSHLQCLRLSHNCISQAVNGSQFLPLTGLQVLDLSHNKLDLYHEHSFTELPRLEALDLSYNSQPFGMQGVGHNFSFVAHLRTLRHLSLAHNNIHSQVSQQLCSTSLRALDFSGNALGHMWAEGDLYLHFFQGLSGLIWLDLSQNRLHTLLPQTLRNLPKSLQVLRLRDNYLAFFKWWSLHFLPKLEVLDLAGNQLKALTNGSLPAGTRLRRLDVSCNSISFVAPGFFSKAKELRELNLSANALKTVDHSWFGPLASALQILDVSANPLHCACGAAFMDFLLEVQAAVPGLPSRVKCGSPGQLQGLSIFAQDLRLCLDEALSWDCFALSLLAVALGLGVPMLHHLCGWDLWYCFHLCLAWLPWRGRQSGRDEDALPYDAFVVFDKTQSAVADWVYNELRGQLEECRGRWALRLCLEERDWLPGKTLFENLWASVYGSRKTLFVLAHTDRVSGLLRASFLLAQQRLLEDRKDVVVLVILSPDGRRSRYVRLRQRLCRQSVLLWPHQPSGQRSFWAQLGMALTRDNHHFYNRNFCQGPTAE

[4] = target: T2, Toll-like receptor 9 (Homo sapiens); assay: Induction of TLR9-mediated immune stimulation in human PBMC assessed as IL2R production at 2 ug/ml after 24 hrs by luminex multiplex assay (RVb = 0.02 +/- 0.01 ng/ml)
[5] = target: T2, Toll-like receptor 9 (Homo sapiens); assay: Induction of TLR9-mediated immune stimulation in human PBMC assessed as IL12 production at 2 ug/ml after 24 hrs by luminex multiplex assay (RVb = 0.00 ng/ml)
[6] = target: T2, Toll-like receptor 9 (Homo sapiens); assay: Induction of TLR9-mediated immune stimulation in human PBMC assessed as MIP1alpha production at 2 ug/ml after 24 hrs by luminex multiplex assay (RVb = 0.01 ng/ml)
[7] = target: T2, Toll-like receptor 9 (Homo sapiens); assay: Induction of TLR9-mediated immune stimulation in human PBMC assessed as MIP1beta production at 2 ug/ml after 24 hrs by luminex multiplex assay (RVb = 0.03 +/- 0.02 ng/ml)
[8] = target: T2, Toll-like receptor 9 (Homo sapiens); assay: Induction of TLR9-mediated immune stimulation in human PBMC assessed as MIP1beta production at 10 ug/ml after 24 hrs by luminex multiplex assay (RVb = 0.03 +/- 0.02 ng/ml)
[9] = target: T2, Toll-like receptor 9 (Homo sapiens); assay: Induction of TLR9-mediated immune stimulation in human PBMC assessed as RANTES production at 10 ug/ml after 24 hrs by luminex multiplex assay (RVb = 0.05 +/- 0.04 ng/ml)
Mus musculus = assay: Immunostimulatory activity in C57BL/6 mouse assessed as increase in serum IL12 level at 1 mg/kg, sc after 2 hrs by ELISA; format: functional, organism-based; parameters: dose 1 mg/kg
Procedure, shortened: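 Female C57BL/6 mice (n=3) received a single subcutaneous agonist dose of 1 mg/kg. Blood was taken by retro-orbital bleeding 2 h later, and serum IL-12 was measured by sandwich ELISA. Values are the mean of three mice ± SD.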

For Cc1cn([C@H]2C[C@H](OCC(O)COP(=O)(S)O[C@H]3C[C@H](n4cc(C)c(=O)[nH]c4=O)O[C@@H]3COP(=O)(S)O[C@H]3[C@@H](O)[C@H](n4ccc(N)nc4=O)O[C@@H]3COP(=O)(S)O[C@H]3[C@@H](O)[C@H](n4cnc5c(N)ncnc54)O[C@@H]3COP(=O)(S)O[C@H]3[C@@H](O)[C@H](n4cnc5c(N)ncnc54)O[C@@H]3COP(=O)(S)O[C@H]3[C@@H](O)[C@H](n4ccc(N)nc4=O)O[C@@H]3COP(=O)(S)O[C@H]3[C@@H](O)[C@H](n4ccc(N)nc4=O)O[C@@H]3COP(=O)(S)O[C@H]3[C@@H](O)[C@H](n4cnc5c(N)ncnc54)O[C@@H]3COP(=O)(S)O[C@H]3[C@@H](O)[C@H](n4ccc(N)nc4=O)O[C@@H]3COP(=O)(S)O[C@H]3[C@@H](O)[C@H](n4cnc5c(N)ncnc54)O[C@@H]3COP(=O)(S)O[C@H]3[C@@H](O)[C@H](n4ccc(N)nc4=O)O[C@@H]3COP(=O)(S)O[C@H]3[C@@H](O)[C@H](n4cnc5c(N)ncnc54)O[C@@H]3CO)[C@@H](COP(=O)(S)O[C@H]3[C@@H](O)[C@H](n4ccc(N)nc4=O)O[C@@H]3COP(=O)(S)O[C@H]3[C@@H](O)[C@H](n4cnc5c(N)ncnc54)O[C@@H]3COP(=O)(S)O[C@H]3[C@@H](O)[C@H](n4cnc5c(N)ncnc54)O[C@@H]3COP(=O)(S)O[C@H]3[C@@H](O)[C@H](n4ccc(N)nc4=O)O[C@@H]3COP(=O)(S)O[C@H]3[C@@H](O)[C@H](n4ccc(N)nc4=O)O[C@@H]3COP(=O)(S)O[C@H]3[C@@H](O)[C@H](n4cnc5c(N)ncnc54)O[C@@H]3COP(=O)(S)O[C@H]3[C@@H](O)[C@H](n4ccc(N)nc4=O)O[C@@H]3COP(=O)(S)O[C@H]3[C@@H](O)[C@H](n4cnc5c(N)ncnc54)O[C@@H]3COP(=O)(S)O[C@H]3[C@@H](O)[C@H](n4ccc(N)nc4=O)O[C@@H]3COP(=O)(S)O[C@H]3[C@@H](O)[C@H](n4cnc5c(N)ncnc54)O[C@@H]3CO)O2)c(=O)[nH]c1=O (stereo not given in full), the Activity [1] was “Dose-dependent effect”, the Activity [2] was “Dose-dependent effect” and the Activity [3] was 5.47 ng/mL. The Activity [4] was 0.06 ng/mL, the Activity [5] was 0.03 ng/mL and the Activity [6] was 0.04 ng/mL. For the same molecule, the Activity [7] was 0.07 ng/mL, the Activity [8] was 0.15 ng/mL and the Activity [9] was 0.52 ng/mL. For the same molecule, the Activity (Mus musculus) was “Active”.
